Calls of active or inactive are those of the source. The calls are words filed in the database; no cut-off is given here.
Tests used:
Format in all cases: functional, organism-based
Rattus norvegicus [1] = assay: Induction of stereotyped behavior in Sprague-Dawley rat at 0.6 ug/ul, icv
Procedure, shortened: (§1)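 Cannula placed in the right lateral ventricle under pentobarbital (40 mg/kg, ip) at 0.40 mm bregma, 1.1 mm lateral, 2.2 mm ventral. After 3 days, compound (0.6 or 6.0 µg/5 µl, or 50 µg/5 µl) or 0.9% NaCl infused at 0.5 µl/min. Starting 5 min later, behavior observed for 45 min in Plexiglas chambers. Gnawing recorded by computer at 4.5 min intervals. Four rats per measurement; ANOVA with Duncan's test.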

Rattus norvegicus [2] = assay: Natriuretic effect in icv dosed Sprague-Dawley rat assessed as increase in sodium excretion after 6 hrs
Procedure, shortened: (§2)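 Adult male Sprague-Dawley rats (220–280 g) fitted with a cannula in the left lateral cerebroventricle under pentobarbital (40 mg/kg, ip), then allowed at least 3 days of recovery. Single ICV injection of 50 µg/10 µl, or vehicle NaCl 0.9%. Oral water load of 20 ml/kg, then individual metabolic cages. Urine collected at 3 and 6 h, with the bladder emptied at 6 h. Sodium measured by flame photometry. N = 6–8 per group; two-way ANOVA with Newman–Keuls.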

Rattus norvegicus [3] = assay: Inhibition of dopamine-induced natriuresis in icv dosed Sprague-Dawley rat
Procedure, shortened: (§3)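 Male Sprague-Dawley rats (220–280 g) with a left lateral ventricle cannula. ICV pretreatment of 50 µg/5 µl, or vehicle 5 µl, given 15 min before ICV dopamine (100 µg/5 µl) or saline, then oral water 20 ml/kg. Urine volume and sodium (flame photometry) measured over 3 h and 6 h collections. N = 6–8; two-way ANOVA with Newman–Keuls.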

Rattus norvegicus [4] = assay: Inhibition of dopamine-induced diuresis in icv dosed Sprague-Dawley rat; procedure, shortened: as §3
Rattus norvegicus [5] = assay: Reduction of apomorphine-induced stereotyped behavior in Sprague-Dawley rat at 6 ug/ul, icv
Procedure, shortened: (§4)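 Rats cannulated in the right lateral ventricle. ICV infusion of 0.6 or 6.0 µg/5 µl, or 0.9% NaCl, at 0.5 µl/min. Apomorphine HCl (1 mg/kg) given 1 min before observation began. Stereotyped gnawing recorded by computer at 4.5 min intervals for 45 min. Four rats per measurement; means ± SEM; ANOVA with Duncan's multiple range test.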

Rattus norvegicus [6] = assay: Reduction of apomorphine-induced stereotyped behavior in Sprague-Dawley rat at 0.6 ug/ul, icv; procedure, shortened: as §4
Rattus norvegicus [7] = assay: Induction of stereotyped behavior in Sprague-Dawley rat at 6 ug/ul, icv; procedure, shortened: as §1
Rattus norvegicus [8] = assay: Diuretic effect in icv dosed Sprague-Dawley rat assessed as increase in urine volume after 6 hrs; procedure, shortened: as §2
Rattus norvegicus [9] = assay: Natriuretic effect in icv dosed Sprague-Dawley rat assessed as increase in sodium excretion after 3 hrs; procedure, shortened: as §2
Rattus norvegicus [10] = assay: Induction of stereotyped behavior in icv dosed Sprague-Dawley rat; procedure, shortened: as §1

Structure (SMILES)	Activity (Rattus norvegicus [1])	Activity (Rattus norvegicus [2])	Activity (Rattus norvegicus [3])	Activity (Rattus norvegicus [4])	Activity (Rattus norvegicus [5])	Activity (Rattus norvegicus [6])	Activity (Rattus norvegicus [7])	Activity (Rattus norvegicus [8])	Activity (Rattus norvegicus [9])	Activity (Rattus norvegicus [10])
CC(Cc1ccc(O)c(O)c1)NC1Cc2ccc(O)c(O)c2C1 (configuration not stated)	inactive	inactive	Active	Active	Active	Active	inactive	inactive	inactive	
CCC(C)NC1Cc2ccc(O)c(O)c2C1 (configuration not stated)		Active						Active		Active

Reference: ChEMBL document CHEMBL1143933, “Synthesis, dopaminergic profile, and molecular dynamics calculations of N-aralkyl substituted 2-aminoindans” (Bioorg Med Chem, 2008)
